Test results taken from ChEMBL document CHEMBL3232774, “Symmetric bis-chalcones as a new type of breast cancer resistance protein inhibitors with a mechanism different from that of chromones” (J Med Chem, 2014).

Columns and labels:
[1] = target: ATP-dependent translocase ABCB1 (Homo sapiens, UniProt P08183); experiment: Inhibition of ABCB1 (unknown origin) transfected in mouse NIH/3T3 cells assessed as inhibition of mitoxantrone efflux up to 10 uM after 30 mins by flow cytometry relative to control; type: cell-based; conditions: nih/3t3, 0.5 h
ATP-dependent translocase ABCB1, sequence (P08183 whole entry): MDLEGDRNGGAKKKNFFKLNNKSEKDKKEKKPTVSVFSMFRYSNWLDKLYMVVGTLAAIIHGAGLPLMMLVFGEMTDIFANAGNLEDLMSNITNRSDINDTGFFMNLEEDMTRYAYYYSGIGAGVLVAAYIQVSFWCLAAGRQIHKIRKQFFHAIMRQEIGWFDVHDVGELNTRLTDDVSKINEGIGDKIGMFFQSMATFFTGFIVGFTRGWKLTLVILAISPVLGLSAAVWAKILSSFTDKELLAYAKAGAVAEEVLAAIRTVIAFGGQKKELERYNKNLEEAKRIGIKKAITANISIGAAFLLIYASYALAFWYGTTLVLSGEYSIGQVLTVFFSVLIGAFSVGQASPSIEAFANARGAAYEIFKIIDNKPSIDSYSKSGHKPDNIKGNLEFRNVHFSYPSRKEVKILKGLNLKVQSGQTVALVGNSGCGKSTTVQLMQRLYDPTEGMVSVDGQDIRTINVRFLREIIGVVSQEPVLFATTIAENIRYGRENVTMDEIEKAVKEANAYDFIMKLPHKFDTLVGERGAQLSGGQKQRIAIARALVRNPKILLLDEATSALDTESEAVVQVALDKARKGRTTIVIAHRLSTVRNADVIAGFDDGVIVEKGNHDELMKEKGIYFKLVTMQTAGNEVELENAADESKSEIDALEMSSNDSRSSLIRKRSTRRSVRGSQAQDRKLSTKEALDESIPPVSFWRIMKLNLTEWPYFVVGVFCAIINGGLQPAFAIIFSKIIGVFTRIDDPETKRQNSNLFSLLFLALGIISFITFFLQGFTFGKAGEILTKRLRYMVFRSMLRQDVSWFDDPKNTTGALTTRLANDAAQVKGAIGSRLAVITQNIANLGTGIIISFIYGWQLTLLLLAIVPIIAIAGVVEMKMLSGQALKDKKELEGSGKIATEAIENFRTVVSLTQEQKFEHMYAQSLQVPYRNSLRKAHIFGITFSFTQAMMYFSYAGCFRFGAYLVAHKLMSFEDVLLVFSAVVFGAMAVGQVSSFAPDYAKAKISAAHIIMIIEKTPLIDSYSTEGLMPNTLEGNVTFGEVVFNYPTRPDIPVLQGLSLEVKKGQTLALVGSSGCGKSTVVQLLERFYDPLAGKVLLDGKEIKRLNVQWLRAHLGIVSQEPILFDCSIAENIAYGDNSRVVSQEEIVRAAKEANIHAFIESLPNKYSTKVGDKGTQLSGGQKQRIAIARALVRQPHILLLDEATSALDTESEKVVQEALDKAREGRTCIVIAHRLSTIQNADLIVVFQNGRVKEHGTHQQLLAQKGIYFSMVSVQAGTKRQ
Summary of the method: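 NIH-3T3-ABCB1 cells (1.5 × 10⁵/well, 48 h, kept in 60 ng/mL colchicine) were given 5 μM mitoxantrone for 30 min at 37 °C with bis-chalcone at 1 or 10 μM. Fluorescence was read by FL4 flow cytometry, ≥10 000 events. Inhibition was expressed relative to parental NIH-3T3 cells, whose maximal accumulation was taken as complete inhibition.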

ABCG2 = target: T1, ABCG2 (Homo sapiens, UniProt Q9UNQ0); experiment: Inhibition of ABCG2 (unknown origin) transfected in HEK293 cells assessed as inhibition of mitoxantrone efflux at 5 uM after 30 mins by flow cytometry relative to control; type: cell-based; conditions: HEK293 cells transfected with ABCG2, probe mitoxantrone
T1 sequence (Q9UNQ0 whole entry): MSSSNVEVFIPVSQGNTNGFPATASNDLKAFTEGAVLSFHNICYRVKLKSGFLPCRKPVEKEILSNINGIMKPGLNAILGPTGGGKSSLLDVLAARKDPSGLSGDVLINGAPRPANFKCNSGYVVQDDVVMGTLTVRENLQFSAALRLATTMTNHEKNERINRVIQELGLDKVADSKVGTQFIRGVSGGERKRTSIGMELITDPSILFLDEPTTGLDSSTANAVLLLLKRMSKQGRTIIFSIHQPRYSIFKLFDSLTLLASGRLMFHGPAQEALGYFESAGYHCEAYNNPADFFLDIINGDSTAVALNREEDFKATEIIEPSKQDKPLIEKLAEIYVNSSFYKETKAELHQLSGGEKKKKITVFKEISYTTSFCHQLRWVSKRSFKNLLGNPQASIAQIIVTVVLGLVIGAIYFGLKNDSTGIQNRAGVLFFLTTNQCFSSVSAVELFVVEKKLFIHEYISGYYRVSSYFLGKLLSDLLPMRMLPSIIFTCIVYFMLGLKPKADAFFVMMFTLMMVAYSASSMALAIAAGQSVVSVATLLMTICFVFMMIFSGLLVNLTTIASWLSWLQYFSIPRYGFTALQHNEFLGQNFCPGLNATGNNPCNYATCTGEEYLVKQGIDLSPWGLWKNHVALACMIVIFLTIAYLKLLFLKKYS
Summary of the method: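 HEK293-ABCG2 cells (1.5 × 10⁵/well, grown 48 h) exposed to 5 μM mitoxantrone for 30 min at 37 °C with compound (increasing concentrations up to 10 μM); washed, trypsinized, FL4 flow cytometry, ≥10 000 events.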

HEK293 = experiment: Cytotoxicity against HEK293 cells overexpressing ABCG2 at 0.1 uM after 72 hrs by MTT assay; type: ADME, cell-based; conditions: human, hek293, 72 h
Summary of the method: (§1)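 HEK293-ABCG2 and vector-control HEK293-pcDNA3.1 cells were seeded at 1 × 10⁴/well and grown 24 h, then exposed 72 h to mitoxantrone (0–25 nM). ABCG2 cells were also given bis-chalcone at 0.1 or 0.5 μM. MTT was added for 4 h, formazan dissolved in DMSO/ethanol (1:1) and read at 570 nm. IC50 = mitoxantrone concentration giving 50% survival.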

[2] = target: T2, Broad substrate specificity ATP-binding cassette transporter ABCG2 (Homo sapiens, UniProt Q9UNQ0); experiment: Inhibition of ABCG2 (unknown origin) transfected in HEK293 cells assessed as inhibition of mitoxantrone efflux after 30 mins by flow cytometry relative to control; type: cell-based
T2 sequence (Q9UNQ0 whole entry): T1 sequence (Q9UNQ0 whole entry)

[3] = target: T2, Broad substrate specificity ATP-binding cassette transporter ABCG2; experiment: Inhibition of human ABCG2 ATPase activity transfected in Sf9 insect cells using quercetin as substrate after 30 mins by colorimetry relative to control
Summary of the method: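 Vanadate-sensitive ATPase of cholesterol-loaded human ABCG2 Sf9 membranes (0.5 mg/mL; 10 μg/sample), 50 mM Tris-HCl/50 mM NaCl pH 8.0, with 2 μM quercetin. ATP-Mg 3.9 mM, 30 min, 37 °C. Phosphate measured colorimetrically at 880 nm. Coupled activity = total minus basal, taken as 100%. IC50 is the concentration giving 50% inhibition.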

[4] = target: Multidrug resistance-associated protein 1 (Homo sapiens, UniProt P33527); experiment: Inhibition of ABCC1 (unknown origin) transfected in HEK293 cells assessed as inhibition of calcein-AM efflux up to 10 uM after 30 mins by flow cytometry relative to control; type: cell-based; conditions: hek293, 0.5 h
Multidrug resistance-associated protein 1, sequence (P33527 whole entry): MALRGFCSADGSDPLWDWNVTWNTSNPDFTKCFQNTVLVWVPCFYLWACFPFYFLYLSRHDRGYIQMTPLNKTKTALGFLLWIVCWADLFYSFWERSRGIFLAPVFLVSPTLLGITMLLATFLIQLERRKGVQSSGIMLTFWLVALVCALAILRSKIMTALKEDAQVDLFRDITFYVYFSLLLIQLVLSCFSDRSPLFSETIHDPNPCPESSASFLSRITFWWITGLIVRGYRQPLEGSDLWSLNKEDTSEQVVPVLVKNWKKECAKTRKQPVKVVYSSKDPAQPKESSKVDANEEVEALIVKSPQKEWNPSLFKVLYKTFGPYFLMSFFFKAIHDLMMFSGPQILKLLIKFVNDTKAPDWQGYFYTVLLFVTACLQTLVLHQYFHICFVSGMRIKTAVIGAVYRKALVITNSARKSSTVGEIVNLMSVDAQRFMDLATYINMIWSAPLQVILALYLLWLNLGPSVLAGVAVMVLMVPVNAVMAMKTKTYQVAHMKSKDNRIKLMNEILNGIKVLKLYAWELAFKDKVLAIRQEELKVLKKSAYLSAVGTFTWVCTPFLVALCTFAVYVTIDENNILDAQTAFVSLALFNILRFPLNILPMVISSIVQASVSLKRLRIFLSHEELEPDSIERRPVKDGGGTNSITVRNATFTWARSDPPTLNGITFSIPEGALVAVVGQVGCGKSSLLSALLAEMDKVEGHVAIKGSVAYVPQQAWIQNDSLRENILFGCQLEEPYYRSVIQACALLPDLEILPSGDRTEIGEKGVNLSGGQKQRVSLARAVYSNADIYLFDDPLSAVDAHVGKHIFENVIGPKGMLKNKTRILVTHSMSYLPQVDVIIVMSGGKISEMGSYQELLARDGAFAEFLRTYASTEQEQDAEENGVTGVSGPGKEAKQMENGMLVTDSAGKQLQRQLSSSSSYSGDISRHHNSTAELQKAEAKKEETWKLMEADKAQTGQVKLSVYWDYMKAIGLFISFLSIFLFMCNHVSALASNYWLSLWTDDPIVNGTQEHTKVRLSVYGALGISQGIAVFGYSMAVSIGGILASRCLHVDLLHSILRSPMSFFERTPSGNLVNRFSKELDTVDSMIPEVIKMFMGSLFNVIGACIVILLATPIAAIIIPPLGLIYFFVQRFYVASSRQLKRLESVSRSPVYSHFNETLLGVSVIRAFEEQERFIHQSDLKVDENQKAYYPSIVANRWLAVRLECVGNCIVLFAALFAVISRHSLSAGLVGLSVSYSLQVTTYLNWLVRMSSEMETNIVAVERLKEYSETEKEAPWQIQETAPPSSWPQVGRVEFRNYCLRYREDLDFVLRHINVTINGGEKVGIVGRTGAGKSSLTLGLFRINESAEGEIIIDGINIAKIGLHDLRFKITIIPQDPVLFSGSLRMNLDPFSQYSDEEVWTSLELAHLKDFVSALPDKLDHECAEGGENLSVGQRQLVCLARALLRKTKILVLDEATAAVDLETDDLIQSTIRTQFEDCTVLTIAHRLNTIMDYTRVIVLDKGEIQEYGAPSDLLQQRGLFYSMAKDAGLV
Summary of the method: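 HEK293-ABCC1 cells (2 × 10⁵/well, kept in 200 μg/mL hygromycin B) were exposed to 0.2 μM calcein-AM for 30 min at 37 °C with bis-chalcone at 1 or 10 μM. Calcein was read by FL1 flow cytometry, ≥10 000 events. Inhibition was expressed relative to HEK293/pcDNA5 cells, whose maximal accumulation equals complete inhibition.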

[5] = Selectivity ratio of EC50 for human H23 cells overexpressing ABCG2 to EC50 for human H460 cells overexpressing ABCG2; type: functional
ABCG2 ATPase = target: T3, ABCG2 ATPase (Homo sapiens, UniProt Q9UNQ0); experiment: Activation of human ABCG2 transfected in Sf9 insect cells assessed as stimulation of basal ATPase activity in absence of substrate drug after 30 mins by colorimetry; conditions: Sf9 insect cells transfected with human ABCG2, read-out: FC
T3 sequence (Q9UNQ0 whole entry): T1 sequence (Q9UNQ0 whole entry)
Summary of the method: (§2)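 Cholesterol-loaded membranes from Sf9 cells overexpressing human ABCG2 (0.5 mg/mL; 10 μg/sample) in 50 mM Tris-HCl, 50 mM NaCl, pH 8.0, with or without 0.33 mM orthovanadate, no transport substrate; started with 3.9 mM ATP-Mg, 30 min at 37 °C; stopped with SDS; phosphate released read with molybdate/ascorbic acid at 880 nm; vanadate-sensitive basal activity taken as 100%.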

[6] = target: T2, Broad substrate specificity ATP-binding cassette transporter ABCG2; experiment: Inhibition of ABCG2 (unknown origin)-mediated mitoxantrone efflux transfected in HEK293 cells assessed as potentiation of mitoxantrone-induced cytotoxicity at 0.1 uM after 72 hrs by MTT assay; type: cell-based; conditions: hek293, 72 h; summary of the method: as §1
[7] = target: T2, Broad substrate specificity ATP-binding cassette transporter ABCG2; experiment: Inhibition of ABCG2 (unknown origin) transfected in HEK293 cells assessed as inhibition of mitoxantrone efflux at 5 uM after 30 mins in presence of 0.1 uM chromone 1 by flow cytometry; type: cell-based
PANC-1 = experiment: Selectivity ratio of EC50 for human PANC1 cells overexpressing ABCG2 to EC50 for human H460 cells overexpressing ABCG2; type: functional
[8] = target: T2, Broad substrate specificity ATP-binding cassette transporter ABCG2; experiment: Inhibition of human ABCG2 transfected in Sf9 insect cells assessed as inhibition of basal ATPase activity in absence of substrate drug after 30 mins by colorimetry; conditions: sf9, 0.5 h; summary of the method: as §2
[9] = target: T2, Broad substrate specificity ATP-binding cassette transporter ABCG2; experiment: Inhibition of ABCG2 (unknown origin) transfected in HEK293 cells assessed as inhibition of mitoxantrone efflux at 5 uM after 30 mins in presence of 0.02 uM Ko143 by flow cytometry; type: cell-based
[10] = tested on: ATP-binding cassette sub-family G member 2 (Homo sapiens); experiment: Inhibition of ABCG2-mediated mitoxantrone efflux in mitoxantrone-selected human PANC1 cells overexpressing ABCG2; conditions: PANC-1

- IC50 [3]: 190 nM
- inhibition (INH) [4]: Not Active
- fold induction at 0.5 h (ABCG2 ATPase): 1.6
- inhibition (INH) [8]: Not Active
SMILES: COc1cccc(OC)c1/C=C/C(=O)c1ccc(C(=O)/C=C/c2c(OC)cccc2OC)cc1
- inhibition (INH) [1]: Not Active
- inhibition at 0.5 h, 5 µM (ABCG2): 108%
- Activity (HEK293): Non-toxic
- EC50 [2]: 200 nM
- Ratio EC50 [5]: 3
- inhibition (INH) [6]: Active
- EC50 [7]: 15 nM
- Ratio EC50 (PANC-1): 3
- EC50 [9]: 126 nM
- EC50 [10]: 210 nM
